Compound activity from PubChem BioAssay.
An excerpt weighted towards active compounds, which were near 9.8% of everything screened.
Rad51 HR inh – human RAD51 strand exchange inhibitors, primary screen, biochemical, fluorescence. inhibition, % at 10 µM. AID 1385, 2008. hRad51 DNA strand exchange, fluorescence dequenching. 200,000 compounds, 0.085% hits;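 active = inhibition above 40% at the single screening dose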;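 note: 0% = DMSO control wells and 100% = blanks with heterologous ssDNA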
Target sequence (Q06609 whole entry, looked up): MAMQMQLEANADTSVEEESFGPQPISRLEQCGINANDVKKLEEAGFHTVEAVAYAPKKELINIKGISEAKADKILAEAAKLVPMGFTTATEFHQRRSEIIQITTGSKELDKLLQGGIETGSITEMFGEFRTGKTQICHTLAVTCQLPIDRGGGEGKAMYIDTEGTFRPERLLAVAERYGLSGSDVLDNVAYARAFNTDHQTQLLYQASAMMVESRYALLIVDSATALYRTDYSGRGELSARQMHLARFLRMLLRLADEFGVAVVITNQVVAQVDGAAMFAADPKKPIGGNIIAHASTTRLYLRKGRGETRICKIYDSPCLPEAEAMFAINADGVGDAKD
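System: hRad51 filaments on single-stranded DNA; reagent: Fluorescein- and BHQ1-tagged 47-mer duplex; compound dosing: one concentration, 10 µM final; timing: filaments 15 min 37 °C, then compound 30 min; measured by: fluorescein emission 520 nm, excitation 485 nm; benchmarks: per-plate controls and blanks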
L major viab – Leishmania major promastigote growth inhibition, primary screen. 200,000 compounds, 9% hits. Leishmania major promastigotes, resazurin fluorescence viability. inhibition, % at 10 µM; in the data active = inhibition above about 50%;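 note: promastigotes grown with compound for 44 hours at 28 °C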
WT yeast gro inh – growth inhibition of WT strain, primary screen, mitochondrial fusion inhibitor project, WT and mutant strains, chemical genetic; 190,000 compounds, 2.1% hits; inhibition, % at 10 µM; AID 1362, 2008; mitochondrial fusion phenotypic screen; in the data active = inhibition above about 58%; tested in S. cerevisiae
PMI activator – activators of human PMI, primary screen, biochemical, fluorescence intensity, near-Km mannose 6-phosphate; AID 1214, 2008; purified human PMI, coupled resazurin fluorescence, 20 min; active compounds read high; 1 = vehicle control, 0 substrate-free wells; activation factor at 20 µM; 190,000 compounds, 0.005% hits; Mannose-6-phosphate isomerase (Homo sapiens), P34949;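 active = activation factor of 2 or more at 20 µM, relative to plate controls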
Calpain2 inh – inhibitors of pig calpain II, primary screen, biochemical, fluorogenic peptide substrate, 1536-well; inhibition, % at 16 µM; AID 1236, 2008; 220,000 compounds, 0.37% hits; purified calpain II, 30 min;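 active = inhibition above about 50%, limit read from the data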
PMI act satM6P – human PMI activators, high substrate, primary screen, biochemical, fluorescence intensity, near-saturating mannose 6-phosphate; 190,000 compounds, 0.34% hits; Mannose-6-phosphate isomerase (Homo sapiens), P34949; activation factor at 20 µM; coupled PMI enzyme assay, resazurin fluorescence, 20 min; active compounds read high; 1 = untreated enzyme, 0 = substrate-free blank;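 active = activation factor of 2 or more at 20 µM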
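test system = human PMI in coupled enzyme assay | medium = HEPES-buffered pH 7.4 with magnesium and detergent | also added = 1.0 mM mannose-6-phosphate substrate with 0.22 mM NADP+ | compound = 20 µM single dose | times = 20 min incubation at room temperature | measured by = resorufin fluorescence (Ex 544/Em 590 nm) from resazurin via diaphorase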
* hit, by the source's call; i = inactive; · = no result given.

SMILES | Rad51 HR inh | L major viab | WT yeast gro inh | PMI activator | Calpain2 inh | PMI act satM6P
O=C(N/N=C1\CCCc2ccccc21)c1ccccc1Cl | 9 | 88* | -12 | 1 | -15 | 1
CN1CC=C2C(C#N)=C(N)C(C#N)(C#N)[C@H](c3ccoc3)[C@H]2C1 | -20 | 8 | 20 | 0.8 | -4 | 0.8
CC1CN(c2nc3ccccc3cc2-c2ccccc2)CC(C)O1 (stereo not drawn) | 14 | 38 | 78* | 1 | -43 | 0.9
COc1cccc(NC(=S)N2CCN(C/C=C/c3ccccc3)CC2)c1 | 0 | 95* | 16 | 0.9 | 2 | 0.7
Nc1nc(NC(=O)CCC(=O)O)nn1-c1ccccc1 | -2 | · | · | · | -17 | ·
Cc1ccc(C(=O)/C=C/c2cn(CN3CCN(C)CC3)c3ccccc23)cc1 | -3 | 3 | 84* | 0.9 | 8 | 1
COc1ccc(C2CC(c3ccc(Br)cc3)=NN2C(=S)Nc2ccccc2)cc1 (stereo not drawn) | -7 | 79* | 35 | 0.9 | -35 | 0.9
CCCC(=O)Nc1ccc(Sc2ccc([N+](=O)[O-])cc2)cc1 | 1 | -6 | 16 | 0.9 | 58* | 0.9
Cc1nc(NC(=O)COC(=O)c2ccc(S(=O)(=O)N3CCc4ccccc4C3)cc2)c(Cl)cc1Cl | 12 | -2 | -26 | 1.2 | -27 | 1
O=S(=O)(c1ccccc1)c1cnn(-c2ccccc2)c1-c1ccc(F)cc1 | -4 | 50* | 7 | 0.9 | -9 | 0.9
CCCCCCCCOC(=O)CCn1[nH]c(=O)c2ccccc2c1=O | 6 | -8 | 80* | 0.9 | 7 | 0.9
CCC1=NN(C(=O)c2cccnc2)C(O)(C(F)(F)F)C1 (stereo not drawn) | 4 | 25 | 3 | 1.1 | -7 | 1.1
O=C(Nc1nc2ccccc2s1)NC1CCCCC1 | · | 6 | 14 | 0.8 | 14 | 0.9
C#CCSc1nc(=O)c2cccnc2n1-c1ccc(C)cc1 | -6 | · | · | · | -12 | ·
O=C(NC(=S)Nc1cccc(CO)c1)c1ccc(-c2ccccc2)cc1 | 4 | 57* | 10 | 0.8 | 35 | 0.9
CCCc1[nH]nc2c1C(c1ccc(O)cc1OCC)C(C#N)=C(N)O2 (stereo not drawn) | -5 | 56* | -1 | 0.9 | -11 | 0.9
O=C(NCCN1C(=O)S/C(=C\c2ccccc2)C1=O)c1cc(S(=O)(=O)N2CCOCC2)c(Cl)cc1Cl | -8 | 11 | -6 | 1 | -31 | 1
FC(F)(F)c1cccc(NC(=S)NCCN2CCOCC2)c1 | 3 | 40 | 5 | 1.1 | 9 | 1.1
COc1cccc(CN2CCN(Cc3ccc4c(c3)OCCO4)CC2CCO)c1 (stereo not drawn) | 1 | 70* | -12 | 1 | -22 | 1
NC(=O)Cn1nnc(-c2ccc(CN3CCCCC3)cc2)n1 | 10 | -1 | -16 | 1 | -17 | 1.1
Cc1csc2c(N3CCN(C(=S)Nc4ccc(F)cc4F)CC3)ncnc12 | 24 | · | · | · | -17 | ·
CC1CCCN(CC(=O)Nc2ccc(S(=O)(=O)N3CCCCC3)cc2)C1 (stereo not drawn) | 34 | 92* | 1 | 1 | 1 | 1.1
CCOc1ccc(N/C(N)=N/c2nc(CSc3nnnn3-c3ccccc3)cc(=O)[nH]2)cc1 | · | · | · | · | 28 | ·
O=C(CSc1nc2nn(-c3ccccc3)c(=O)c-2c2n1CCCCC2)NCCCc1ccccc1 | -3 | -2 | 0 | 1 | 9 | 1
Cc1ccnc(SCc2cc(=O)c(OC(=O)c3ccco3)co2)n1 | · | -6 | 2 | 1 | -8 | 1
SMILES | Rad51 HR inh | L major viab | WT yeast gro inh | PMI activator | Calpain2 inh | PMI act satM6P
CCc1ccc(NC(=S)N(CCCN2CCOCC2)Cc2ccco2)cc1 | 4 | -1 | 4 | 1 | -7 | 1
CSCc1nnc(NC(=O)c2ccc(S(=O)(=O)N(C)C)cc2)o1 | 12 | -8 | -3 | 1.1 | -11 | 1.1
Cc1cc(SCC(=O)NN)c2cc(Br)ccc2n1 | -26 | · | · | · | -17 | ·
CC(C)CC(NC(N)=O)C(=O)NCc1ccccc1Cl (stereo not drawn) | 3 | -3 | 12 | 1 | -19 | 1
O=[N+]([O-])c1ccc(NC(=S)NCCc2ccc(Cl)cc2)cc1 | 4 | 91* | 83* | 0.8 | 68* | 0.8
COc1ccc2nc(NC3=NC(c4ccccc4)CC(=O)N3)nc(C)c2c1 (stereo not drawn) | -3 | 94* | 4 | 0.8 | -50 | 1
COc1ccc(C2CC2C(C)=O)cc1 (stereo not drawn) | -150 | -10 | -11 | 1.1 | -23 | 1
COc1ccc(S(=O)(=O)N(C)C)cc1NC(=O)COC(=O)c1nn(C)c(=O)c2ccccc12 | 7 | -5 | -3 | 1.1 | -20 | 1
Cc1nc(NC(=O)c2ccccc2)sc1-c1csc(Nc2ccc(Cl)cc2Cl)n1 | 0 | 54* | 10 | 0.8 | -309 | 1
O=C1CSC(=S)N1Cc1cccnc1 | -7 | 100* | 6 | 0.9 | 5 | 1
COc1ccc(OCC(=O)Nc2cc(-c3nn(C)c(=O)c4ccccc34)ccc2OC)cc1 | -2 | 8 | -18 | 0.9 | -9 | 1
O=C(NCCN1CCN(C(=O)Nc2ccccc2)CC1)Nc1ccccc1 | 10 | -7 | 16 | 1 | 3 | 1
Cc1cc(Oc2ccc(=O)[nH]n2)nc(Cl)n1 | -3 | · | · | · | -13 | ·
Cn1c(/C=C/N2CCOCC2)c(C(=O)c2ccc(Br)cc2)c(=O)n(C)c1=O | 7 | 0 | 77* | 0.8 | 2 | 0.9
COc1ccc2[nH]c(C)c(CCNC(=S)Nc3cccc(C)c3C)c2c1 | · | 61* | 18 | 1 | -9 | 1
O=c1c2ccccc2nc(COc2ccccc2)n1/N=C/c1cn[nH]c1-c1ccccc1 | 15 | 51* | -1 | 0.9 | 8 | 1
Cc1ccc(Sc2ccc(NC(=O)CCl)cc2)cc1C | 0 | 100* | 66* | 0.9 | 41 | 0.8
COc1cccc(NC(=S)NCc2ccncc2)c1 | -7 | 68* | 1 | 1 | -1 | 1.1
Cc1ccc(C(=O)CN(C(=O)c2ccc(Cl)cc2)N2C(=O)c3ccccc3C2=O)cc1 | -6 | -16 | 12 | 0.9 | -18 | 0.9
COc1ccc(C2=NOC(C(=O)Nc3cccnc3)C2)cc1OC (stereo not drawn) | 2 | · | · | · | 32 | ·
CNCCCOc1ccc(Cl)cc1C(C)(C)C | -3 | 99* | 29 | 1 | 5 | 1
Cc1cccc(OCc2n[nH]c(=S)n2C2CCCCC2)c1 | 5 | -1 | 67* | 0.8 | 61* | 0.9
COc1ccccc1Nc1ncnc2nc[nH]c12 | -8 | -2 | 70* | 1 | -15 | 1
